Measured values taken from ChEMBL document CHEMBL1125652, “Kynurenic acid derivatives. Structure-activity relationships for excitatory amino acid antagonism and identification of potent and selective antagonists at the glycine site on the N-methyl-D-aspartate receptor” (J Med Chem, 1991).
Active and inactive are the calls of the source. The rule behind the calls is not given here.

How the values were obtained:
Glutamate NMDA receptor [1] = test: Inhibition of [3H]glycine binding to glycine site of N-methyl-D-aspartate glutamate receptor in rat cortical membranes; type: cell membranes, Membrane
[2] = target: T1, Glutamate NMDA receptor (Rattus norvegicus) (UniProt P35439+Q00959+Q00960+Q00961+Q62645+Q8VHN2+Q9R1M7); test: Apparent dissociation constant of [3H]glycine from N-methyl-D-aspartate glutamate receptor in rat cortical slice preparation expressed as log values.
Outline: (§1)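 Rat cortical slice preparation; test compound antagonism of depolarizations evoked by agonists N-methyl-D-aspartic acid, quisqualic acid or kainic acid, expressed as apparent Kb.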

[3] = target: Glutamate receptor ionotropic, AMPA (Rattus norvegicus, UniProt P19490+P19491+P19492+P19493); test: Inhibition of [3H]-AMPA binding to AMPA receptor of rat cortical membrane
[4] = target: Glutamate receptor ionotropic, kainate; test: Inhibition of [3H]-kainic acid binding to kainate receptor of rat cortical membrane
Glutamate NMDA receptor [5] = test: Inhibition of [3H]-glutamate binding to N-methyl-D-aspartate glutamate receptor of rat cortical membranes; type: cell membranes, Membrane
[6] = target: T2, Glutamate receptor ionotropic, kainate (Rattus norvegicus) (UniProt P22756+Q01812+P42260+P42264+Q63273); test: Apparent dissociation constant of [3H]kainate from Ionotropic glutamate receptor ionotropic kainate was determined in rat cortical slice preparation; outline: as §1
[7] = target: T2, Glutamate receptor ionotropic, kainate (Rattus norvegicus); test: Apparent dissociation constant of [3H]kainate from ionotropic glutamate receptor kainate of rat cortical slice at 100 uM; Inactive; type: protein-complex assay; outline: as §1
[8] = target: T3, Glutamate receptor ionotropic, AMPA (Rattus norvegicus) (UniProt P19491+P19492+P19493+P19490); test: Apparent dissociation constant of [3H]AMPA from Quisqualate receptor was determined in rat cortical slice preparation at 100 uM; Inactive; outline: as §1
[9] = target: T1, Glutamate NMDA receptor (Rattus norvegicus); test: Apparent dissociation constant of [3H]-glycine from N-methyl-D-aspartate glutamate receptor in rat cortical slice preparation at 100 uM; Inactive; outline: as §1
[10] = target: T3, Glutamate receptor ionotropic, AMPA (Rattus norvegicus); test: Apparent dissociation constant of [3H]AMPA from quisqualate receptor of rat cortical slices; type: protein-complex assay; outline: as §1
[11] = target: T2, Glutamate receptor ionotropic, kainate (Rattus norvegicus); test: Apparent dissociation constant for [3H]kainate from Ionotropic glutamate receptor kainate of rat cortical slices; type: protein-complex assay
Outline: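 Functional antagonism of kainate-induced depolarizations in rat cortical slices. Apparent Kb was obtained from dose ratios, with a dose ratio under 2 at a stated concentration reported as ">". Kb values are means of at least three experiments.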

[12] = target: T1, Glutamate NMDA receptor (Rattus norvegicus); test: Apparent dissociation constant of [3H]glycine from N-methyl-D-aspartate glutamate receptor of rat cortical slices; type: protein-complex assay
Outline: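 Antagonism of NMDA-induced depolarizations in a rat cortical slice preparation, where endogenous glycine is present at supersaturating levels. Apparent Kb was obtained from dose ratios, with a dose ratio under 2 at a stated concentration reported as ">". Kb values are means of at least three experiments.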

SMILES | IC50 (Glutamate NMDA receptor [1]) [µM] | -Log 1/Kb [2] | Kb [6] [µM] | also measured
O=C(O)c1cc(O)c2cc(Cl)ccc2n1 | > 100 |  | 19 | IC50 [3]: 41 µM; IC50 [4]: > 300 µM; IC50 (Glutamate NMDA receptor [5]): > 300 µM
O=C(O)c1cc(O)c2c(Br)cc(Br)cc2n1 | 0.086 | 5.8 |  | 
Cc1cc(Br)c2c(O)cc(C(=O)O)nc2c1 | 0.82 | 5.68 |  | 
O=C(O)c1cc(O)c2ccc(Cl)cc2n1 [7-CHLOROKYNURENIC ACID] | 0.56 | 5.15 | 50 | IC50 [3]: 153 µM; IC50 [4]: > 1000 µM; IC50 (Glutamate NMDA receptor [5]): 169 µM
O=C(O)c1cc(O)c2c(C(F)(F)F)cc(C(F)(F)F)cc2n1 | > 100 |  |  | 
Oc1nc2cc(Cl)c(Cl)cc2nc1O [2,3-DIHYDROXY-6,7-DICHLOROQUINOXALINE] | 3.1 |  | 9 | 
O=C(O)c1cc(O)c2ccc([N+](=O)[O-])cc2n1 |  | 4.11 |  | 
Oc1nc2cc(Cl)cc(Cl)c2nc1O | 3.4 |  | 22 | 
Cc1cc2nc(O)c(O)nc2cc1C |  |  | 27 | 
COc1cc(C(=O)O)nc2cc(Cl)cc(Cl)c12 | 100 |  |  | Kb [7]: inactive; Kb [8]: inactive; Kb [9]: inactive
O=C(O)c1cc(=O)c2ccccc2[nH]1 [TRANSTORINE] |  |  | 89 | IC50 [3]: 101 µM; IC50 [4]: > 1000 µM
O=C(O)c1cc(O)c2c(Cl)cc(I)cc2n1 | 0.65 | 5 |  | 
CCc1ccc2nc(C(=O)O)cc(O)c2c1 |  |  | > 100 | Kb [10]: > 100 µM; Kb [9]: inactive
O=C(O)c1cc(O)c2c(Br)cccc2n1 |  | 4.7 |  | 
Cc1cccc2nc(C(=O)O)cc(O)c12 | 2.1 | 4.68 |  | 
C=Cc1cccc2nc(C(=O)O)cc(O)c12 | > 100 |  |  | 
O=c1[nH]c2ccc(Cl)cc2[nH]c1=O | 8.4 |  |  | 

SMILES | IC50 (Glutamate NMDA receptor [1]) [µM] | -Log 1/Kb [2] | Kb [6] [µM] | also measured
CCc1cc(Cl)cc2nc(C(=O)O)cc(O)c12 | 0.26 | 6 |  | 
Oc1nc2ccc(Cl)cc2nc1O |  |  | 26 | 
O=C(O)c1cc(O)c2c(Cl)cccc2n1 | 5.2 | 4.43 | > 100 | 
O=C(O)c1cc(O)c2cc(I)ccc2n1 |  |  | 37 | Kb [10]: 56 µM
CCCc1cccc2nc(C(=O)O)cc(O)c12 |  | 3.4 |  | 
COc1ccc2nc(C(=O)O)cc(O)c2c1 |  |  | 32 | Kb [10]: 87 µM; Kb [9]: inactive
O=C(O)c1cc(O)c2cc(Br)ccc2n1 |  |  | 30 | Kb [10]: 28 µM
COc1ccc2c(O)cc(C(=O)O)nc2c1 | > 100 |  |  | 
O=C(O)c1cc(O)c2ccc(Br)cc2n1 | 0.85 | 5.1 |  | 
Oc1nc2ccccc2nc1O | 38.6 |  | > 100 | 
O=C(O)c1nc2cc(Cl)ccc2[nH]1 | 5.6 |  |  | 
Cc1cc(I)cc2nc(C(=O)O)cc(O)c12 | 1.2 | 5.05 |  | 
CCCc1ccc2c(O)cc(C(=O)O)nc2c1 | > 100 |  |  | 
O=C(O)c1cc(O)c2ccc(C(F)(F)F)cc2n1 |  | 3.52 |  | 
Cc1cc(C)c2c(O)cc(C(=O)O)nc2c1 | 0.54 | 5.16 |  | 
O=[N+]([O-])c1cc2nc(O)c(O)nc2cc1[N+](=O)[O-] |  |  |  | Kb [11]: 1.29 µM; Kb [12]: 5.3 µM

Second part, led by results:

IC50 (Glutamate NMDA receptor [1]) [µM] | -Log 1/Kb [2] | Kb [6] [µM] | SMILES | also measured
> 100 | 3.58 |  | C=Cc1ccc2c(O)cc(C(=O)O)nc2c1 | 
> 100 |  |  | Cn1c(C(=O)O)cc(=O)c2c(Cl)cc(Cl)cc21 | Kb [7]: inactive; Kb [8]: inactive; Kb [9]: inactive
56.3 |  | > 100 | Oc1nc2cccc(Cl)c2nc1O | 
49 |  |  | O=C(O)CNc1cc(Cl)cc(Cl)c1 | Kb [8]: inactive
0.032 | 6.4 |  | O=C(O)c1cc(O)c2c(I)cc(Cl)cc2n1 | 
 |  | 55 | O=C(O)c1cc(O)c2cc(F)ccc2n1 | Kb [10]: 48 µM
1.1 | 5.58 |  | Cc1cc(Br)cc2nc(C(=O)O)cc(O)c12 | 
> 100 |  |  | Cc1cc2c(cc1C)n(C)c(=O)c(=O)n2C | 
> 100 |  |  | O=C(O)c1cc(O)c2c([N+](=O)[O-])cc([N+](=O)[O-])cc2n1 | 
 | 2.67 |  | CSc1ccc2c(O)cc(C(=O)O)nc2c1 | 
0.63 | 5.12 |  | O=C(O)c1cc(O)c2c(I)cccc2n1 | 
 | 4.39 |  | O=C(O)c1cc(O)c2c(F)cccc2n1 | 
4.9 | 4.42 |  | CCc1cc(Cl)c2c(O)cc(C(=O)O)nc2c1 | 
 |  | > 100 | O=C(O)c1cc(O)c2cc(C(F)(F)F)ccc2n1 | Kb [10]: > 100 µM; Kb [9]: inactive
8.3 |  | 4.6 | O=[N+]([O-])c1ccc2nc(O)c(O)nc2c1 | 
0.066 | 5.75 |  | CCc1cc(Br)cc2nc(C(=O)O)cc(O)c12 | 
0.2 |  | > 30 | O=C(O)c1cc(O)c2c(Cl)cc(Cl)cc2n1 | IC50 [4]: > 300 µM; IC50 (Glutamate NMDA receptor [5]): > 100 µM
> 100 | 3.82 |  | CCc1ccc2c(O)cc(C(=O)O)nc2c1 | 
3.2 | 4.72 |  | CCc1cc(Br)c2c(O)cc(C(=O)O)nc2c1 | 

IC50 (Glutamate NMDA receptor [1]) [µM] | -Log 1/Kb [2] | Kb [6] [µM] | SMILES | also measured
> 100 |  |  | COc1nc2cc(C)c(C)cc2nc1OC | 
2.4 |  | 14 | O=C(O)c1cc(O)c2c(Cl)c(Cl)c(Cl)cc2n1 | 
 |  | 59 | Cc1ccc2nc(C(=O)O)cc(O)c2c1 | Kb [10]: 66 µM; Kb [9]: inactive
0.27 | 6 |  | Cc1cc(I)c2c(O)cc(C(=O)O)nc2c1 | 
> 100 |  |  | O=C(O)c1cc(O)c2cccc(Cl)c2n1 | Kb [7]: inactive; Kb [8]: inactive; Kb [9]: inactive
2.3 |  |  | Cc1cc2[nH]c(=O)c(=O)[nH]c2cc1C | 
 | 4.5 |  | O=C(O)c1cc(O)c2ccc(F)cc2n1 | 
 |  | 43 | CSc1ccc2nc(C(=O)O)cc(O)c2c1 | Kb [10]: 56 µM
 | 4.46 |  | O=C(O)c1cc(O)c2c(C(F)(F)F)cccc2n1 | 
 |  | 49 | O=C(O)c1cc(O)c2cc([N+](=O)[O-])ccc2n1 | Kb [10]: 52 µM; Kb [9]: inactive
> 100 |  |  | CC(C)c1ccc2c(O)cc(C(=O)O)nc2c1 | 
1.8 | 4.47 |  | Cc1ccc2c(O)cc(C(=O)O)nc2c1 | 
3.6 | 4.33 |  | O=C(O)c1cc(O)c2ccc(I)cc2n1 | 
6.6 |  | 47 | Cc1cc2[nH]c(=O)c(=O)n(C)c2cc1C | 
4.8 | 5.26 |  | CCc1cccc2nc(C(=O)O)cc(O)c12 | 
6.8 |  |  | O=C(O)C(=O)Nc1cc(Cl)cc(Cl)c1 | Kb [8]: inactive
> 100 |  |  | CCCCc1ccc2c(O)cc(C(=O)O)nc2c1 | 
> 100 | 3.31 |  | CCCCc1cccc2nc(C(=O)O)cc(O)c12 | 
